The list is not random: actives were taken first. Their share in the collection is about 3.4%.
PHOSPHO1 inh: PubChem AID 1565 | recombinant PHOSPHO1, absorbance phosphatase assay | inhibition, % at 13.3 µM | 290,000 tested, 1.1% active; in the data active = inhibition above about 60%
Wee1 degr inh: Wee1 degradation inhibitors, primary screen, cell-based, HeLa, Wee1K328M-luciferase, luminescence. Wee1-like protein kinase (Homo sapiens), P30291. HeLa Luc-Wee1K328M stability; 100% = proteasome inhibitor MG132 effect. reporter increase, % at 5 µM. 220,000 tested, 1.2% active. AID 1321, 2008;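 active = activation above the mean of all tested compounds plus 3 SD, set per screening run, cut at about 8.8% in these data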;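 also: cells exposed to compound for 20 h before luminescence read; 0% = DMSO alone and 100% = MG132 at 30 µM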
Target sequence (P30291 whole entry K328M): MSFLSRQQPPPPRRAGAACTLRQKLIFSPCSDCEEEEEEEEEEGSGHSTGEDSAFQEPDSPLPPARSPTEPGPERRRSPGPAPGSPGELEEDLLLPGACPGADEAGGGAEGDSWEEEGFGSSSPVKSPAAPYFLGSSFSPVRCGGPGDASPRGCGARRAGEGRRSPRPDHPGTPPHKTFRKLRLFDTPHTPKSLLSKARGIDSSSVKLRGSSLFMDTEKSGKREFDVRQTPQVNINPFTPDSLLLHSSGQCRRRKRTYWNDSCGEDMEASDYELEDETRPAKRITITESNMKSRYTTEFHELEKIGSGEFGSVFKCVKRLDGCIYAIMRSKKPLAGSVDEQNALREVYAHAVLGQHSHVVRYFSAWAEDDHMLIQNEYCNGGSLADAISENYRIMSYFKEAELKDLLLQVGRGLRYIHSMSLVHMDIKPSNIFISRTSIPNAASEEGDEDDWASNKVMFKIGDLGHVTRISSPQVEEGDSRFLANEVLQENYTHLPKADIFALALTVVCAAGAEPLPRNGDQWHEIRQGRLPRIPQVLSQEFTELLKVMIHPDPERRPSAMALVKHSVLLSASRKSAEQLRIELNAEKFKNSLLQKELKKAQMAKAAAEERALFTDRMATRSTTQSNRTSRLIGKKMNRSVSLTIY
Runt-CBFb FRET: inhibitors of RUNX1 Runt–CBFb binding, primary screen, biochemical, FRET, Cerulean-Runt, Venus-CBFb, uHTS; Runt-related transcription factor 1 (Homo sapiens) + Core-binding factor subunit beta …; Cerulean-Runt/Venus-CBFb FRET ratio 530/480, 1 h; inhibition, % at 20 µM; 220,000 tested, 0.46% active; AID 1496, 2009;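 active = inhibition over about 50% at 20 µM in the single-dose screen, limit read from the data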;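 also: 0% = DMSO wells and 100% = excess unlabeled CBFb competitor control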
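Assay system: Cerulean-Runt domain / Medium: Tris 50 mM pH 7.5, KCl, K2SO4, 0.01% BSA / Timing: protein complex preformed 1 h, compound exposure 1 h, room temperature, dark / Measured by: FRET, excitation 422 nm, emission at 530 and 480 nm / Evaluation: loss of energy transfer signal / Control set: 5 µM unlabeled CBFb as full-inhibition high control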
RanGTP-Impb inh: inhibitors of RanGTP-importin-beta interaction, primary screen, biochemical, FRET, CFP-Ran, YFP-importin-beta, homogeneous. cell-free CFP-Ran/YFP-importin-beta FRET ratio. Ran GTPase (GTP-bound) - importin-beta complex. inhibition, % (concentration not given with the values). 300,000 tested, 1.1% active;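 active = more than half of the replicate wells show a fall in the fluorescence ratio signal beyond about 16%, limit read from the data, passing the limit was not always enough; inconclusive = exactly half of the replicate wells pass the set limit; inactive = fewer than half of replicates pass the limit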;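 also: 0% = DMSO wells and 100% = Ran loaded with GDP instead of GTP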
Runt-SMMHC FRET: inhibitors of RUNX1 Runt–CBFb-SMMHC binding, primary screen, biochemical, FRET, Cerulean-Runt, Venus-CBFb-SMMHC, uHTS; Runt-related transcription factor 1 (Homo sapiens) + Core-binding factor subunit beta …; Cerulean-Runt/Venus-CBFb-SMMHC FRET ratio 530/480, 1 h; inhibition, % at 20 µM; 220,000 tested, 0.74% active; AID 1434, 2008;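 active = mean inhibition across duplicate retests at 20 µM reaching about 50%, limit read from the data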;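 also: 0% = DMSO wells and 100% = wells with excess untagged CBFb-SMMHC; inhibitors lower the FRET ratio by blocking Runt binding to CBFb-SMMHC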
Efa HMGR inh: inhibitors of E. faecalis class II HMGR, primary screen, biochemical, Enterococcus faecalis. HMG-CoA reductase (Enterococcus faecalis, mvaE). purified E. faecalis HMGR, NADPH absorbance 340 nm kinetic. inhibition, % at 10 µM. 190,000 tested, 0.41% active. AID 1066, 2008;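 active = inhibition above a set limit, the median over all tested compounds plus 3 SD, cut at about 9.5% in these data; inconclusive = no clear call, values can overlap the other calls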;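 also: enzyme runs in reverse so mevalonate oxidation gives rising NADPH absorbance; 0% = complete reaction with DMSO and 100% = background rate lacking mevalonate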
Numbers without * were called inactive.

Results for O=C(Nc1nnc(-c2ccco2)s1)C1CCCCC1 ?
PHOSPHO1 inh: 75*; Wee1 degr inh: 0; Runt-CBFb FRET: 18; RanGTP-Impb inh: -1; Runt-SMMHC FRET: 6; Efa HMGR inh: -8

What do the screens show for `COC(=O)C(C)(C)ONC(=O)Nc1ccc(C)cc1`?
PHOSPHO1 inh: 6; Wee1 degr inh: -2; Runt-CBFb FRET: -5; RanGTP-Impb inh: 3; Runt-SMMHC FRET: -1; Efa HMGR inh: -4

Results for Cc1cc(C)c2c(N)c3ccccc3nc2n1 ?
PHOSPHO1 inh: 24; Wee1 degr inh: -2; Runt-CBFb FRET: 11; RanGTP-Impb inh: 135*; Runt-SMMHC FRET: 78*; Efa HMGR inh: -6

How did CN(CC(=O)Nc1ccccc1Cl)C(=O)CSc1ncc(C(F)(F)F)cc1Cl do in these assays?
PHOSPHO1 inh: -6; Wee1 degr inh: 3; Runt-CBFb FRET: -8; RanGTP-Impb inh: -1; Runt-SMMHC FRET: -2; Efa HMGR inh: -11

How did Cc1ccc(C(=O)N2CCNC(=O)C2CC(=O)Nc2ccc(F)cc2)cc1C (stereo unspecified) do in these assays?
PHOSPHO1 inh: 38; RanGTP-Impb inh: 5

How did O=C(CN1C(=O)c2ccccc2C1=O)Nc1cccc([N+](=O)[O-])c1 do in these assays?
PHOSPHO1 inh: 16; Wee1 degr inh: 0; Runt-CBFb FRET: 0; RanGTP-Impb inh: 21*; Runt-SMMHC FRET: 6; Efa HMGR inh: -6

How did Nn1c(-c2ccco2)n[nH]c1=S do in these assays?
PHOSPHO1 inh: 86*; Wee1 degr inh: 0; Runt-CBFb FRET: 6; RanGTP-Impb inh: 3; Runt-SMMHC FRET: 4; Efa HMGR inh: -8

How did CCOC(=O)c1c(N2C(=O)C=CC2=O)sc(C)c1C do in these assays?
PHOSPHO1 inh: -17; Wee1 degr inh: -1; Runt-CBFb FRET: 47; RanGTP-Impb inh: 1; Runt-SMMHC FRET: 62*; Efa HMGR inh: -13

How did Cc1cc(C)n2nc(-c3cccnc3)nc2n1 do in these assays?
PHOSPHO1 inh: 11; Wee1 degr inh: -1; Runt-CBFb FRET: 0; RanGTP-Impb inh: 6; Runt-SMMHC FRET: 1; Efa HMGR inh: -2

How did Cc1ccc2[nH]c(=O)c(C3C(C#N)=C(N)Oc4c3ccc3cccnc43)cc2c1 (stereo unspecified) do in these assays?
PHOSPHO1 inh: 83*; Wee1 degr inh: -3; Runt-CBFb FRET: 7; RanGTP-Impb inh: 12; Runt-SMMHC FRET: 5; Efa HMGR inh: 3

What do the screens show for `CCC(OC(=O)C1=Cc2ccccc2OC1)C(=O)NCc1ccco1` (stereo unspecified)?
PHOSPHO1 inh: 37; Wee1 degr inh: -1; Runt-CBFb FRET: -2; RanGTP-Impb inh: 1; Runt-SMMHC FRET: 0; Efa HMGR inh: 12*

Results for O=C(COC(=O)CN1C(=O)c2ccccc2C1=O)Nc1ccc(S(=O)(=O)N2CCCC2)cc1 ?
PHOSPHO1 inh: 4; Wee1 degr inh: 0; Runt-CBFb FRET: 4; RanGTP-Impb inh: 3; Runt-SMMHC FRET: 4; Efa HMGR inh: 12*

How did O=C(/C=C/c1ccccc1)NCC(=O)N/N=C/c1ccco1 do in these assays?
PHOSPHO1 inh: 25; RanGTP-Impb inh: 3

Results for O=S(=O)(c1ccc2ccccc2c1)N1CCOCC1 ?
PHOSPHO1 inh: 22; RanGTP-Impb inh: 0

How did CCOC(=O)C1=C(N)n2c(s/c(=C\c3cccnc3)c2=O)=C(C(=O)OC)C1c1cccnc1 (stereo unspecified) do in these assays?
Wee1 degr inh: 10*; RanGTP-Impb inh: -1

What do the screens show for `COc1ccc(Cn2ccnc2SCC(=O)NC2CCCC2)cc1`?
PHOSPHO1 inh: -15; RanGTP-Impb inh: -3

Results for COc1cc(/C=N/N=C2/NC(=O)C(c3ccccc3)S2)ccc1O (stereo unspecified) ?
PHOSPHO1 inh: 67*; Wee1 degr inh: -2; Runt-CBFb FRET: 3; RanGTP-Impb inh: 1; Runt-SMMHC FRET: -78; Efa HMGR inh: -1

What do the screens show for `C/C(=N\NC(=O)Nc1ccccc1)c1ccccc1`?
PHOSPHO1 inh: -4; Wee1 degr inh: 0; Runt-CBFb FRET: 1; RanGTP-Impb inh: -2; Runt-SMMHC FRET: 3; Efa HMGR inh: -4

What do the screens show for `COc1ccc(-c2c(-c3ccccc3OC)sc3ccccc23)cc1OC`?
PHOSPHO1 inh: 4; RanGTP-Impb inh: inconclusive

What do the screens show for `O=C(CNC(=O)c1ccc(S(=O)(=O)N2CCCC2)cc1)N/N=C/c1ccc(Cl)cc1`?
PHOSPHO1 inh: -13; Wee1 degr inh: 0; Runt-CBFb FRET: -4; RanGTP-Impb inh: 7; Runt-SMMHC FRET: 6; Efa HMGR inh: 16*

How did CCOc1ccc(N2C(=O)CC(Sc3nc(C)cc(C)n3)C2=O)cc1 (stereo unspecified) do in these assays?
PHOSPHO1 inh: 23; Wee1 degr inh: 5; Runt-CBFb FRET: 1; RanGTP-Impb inh: 4; Runt-SMMHC FRET: 2; Efa HMGR inh: 0

What do the screens show for `Cc1ccc(NC(=O)C(Cc2ccccc2)n2cccc2)cc1` (stereo unspecified)?
PHOSPHO1 inh: 13; Wee1 degr inh: -1; Runt-CBFb FRET: -1; RanGTP-Impb inh: 2; Runt-SMMHC FRET: -1

How did O=C(Nc1ccccc1Cl)C1CCCN1C(=O)OCc1ccccc1 (stereo unspecified) do in these assays?
PHOSPHO1 inh: 17; RanGTP-Impb inh: -4

Results for Cc1cc(-c2csc(N)n2)c(C)n1Cc1ccco1 ?
PHOSPHO1 inh: 61*; Wee1 degr inh: 7; Runt-CBFb FRET: 24; RanGTP-Impb inh: 2; Runt-SMMHC FRET: -2; Efa HMGR inh: -4

Results for CCc1nnc(NC(=O)CSc2nnc(-c3c[nH]c4ccccc34)n2CCOC)s1 ?
PHOSPHO1 inh: 60*; Wee1 degr inh: 1; Runt-CBFb FRET: -1; RanGTP-Impb inh: -1; Runt-SMMHC FRET: 3; Efa HMGR inh: 0

What do the screens show for `COc1ccc2[nH]c3c4c(ccc3c2c1)C(=O)C=CC4=O`?
PHOSPHO1 inh: 6; Wee1 degr inh: 14*; Runt-CBFb FRET: 55*; Runt-SMMHC FRET: 24

What do the screens show for `Cc1ccc2[nH]c(=S)cc(C)c2c1`?
PHOSPHO1 inh: 89*; Wee1 degr inh: 0; Runt-CBFb FRET: 3; RanGTP-Impb inh: -3; Runt-SMMHC FRET: 12; Efa HMGR inh: -4

How did CC(C)CN(Cc1cc(=O)oc2cc(-c3ccccc3)c(O)cc12)CC(C)C do in these assays?
PHOSPHO1 inh: 16; Wee1 degr inh: 9.3*; Runt-CBFb FRET: 12; RanGTP-Impb inh: 3; Runt-SMMHC FRET: -11

What do the screens show for `O=C(N/N=C/c1ccc(-c2ccccc2C(=O)O)o1)c1cccs1`?
PHOSPHO1 inh: 17; Wee1 degr inh: 3; Runt-CBFb FRET: 6; RanGTP-Impb inh: -4; Runt-SMMHC FRET: -4; Efa HMGR inh: -1
